Laboratory results as given in ChEMBL document CHEMBL1156088, “Synthesis and biological activity of novel oxazolidinones” (2009).
Converted amounts (≈) assume the structure as drawn.

These compounds were tested on Staphylococcus aureus (assay: Antibacterial activity against Staphylococcus aureus ATCC 25923 by NCCLS method).
Type: functional
Summary of the method: (§1)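 In vitro MIC determination by the NCCLS method against a panel of gram-positive bacteria. Two oxazolidinone reference standards were tested alongside.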
Compound `CC(=S)NC[C@H]1CN(c2ccc(N3CCN(Cc4ccc([N+](=O)[O-])o4)CC3)c(F)c2)C(=O)O1` has an MIC of 1 µg/mL (≈ 2.09 µM).
For `CSC(=S)NC[C@H]1CN(c2ccc(N3CCN(Cc4ccc([N+](=O)[O-])o4)CC3)c(F)c2)C(=O)O1`, the MIC was over 16 µg/mL.
Compound `O=C(/C=C/c1ccccc1)NC[C@H]1CN(c2ccc(N3CCN(Cc4ccc([N+](=O)[O-])o4)CC3)c(F)c2)C(=O)O1` has an MIC of over 16 µg/mL.
Compound `CCOC(=O)NC[C@H]1CN(c2ccc(N3CCN(Cc4ccc([N+](=O)[O-])o4)CC3)c(F)c2)C(=O)O1` has an MIC of over 16 µg/mL.
In the case of `COCC(=O)NC[C@H]1CN(c2ccc(N3CCN(Cc4ccc([N+](=O)[O-])o4)CC3)c(F)c2)C(=O)O1`, the MIC is reported as over 16 µg/mL.
With `O=CNC[C@H]1CN(c2ccc(N3CCN(Cc4ccc([N+](=O)[O-])o4)CC3)c(F)c2)C(=O)O1` the MIC was 4 µg/mL (≈ 8.94 µM).
For `CC(Cl)C(=O)NC[C@H]1CN(c2ccc(N3CCN(Cc4ccc([N+](=O)[O-])o4)CC3)c(F)c2)C(=O)O1` (stereo partly specified), the MIC was over 16 µg/mL.

What follows are compounds tested on Streptococcus pneumoniae (assay: Antibacterial activity against Streptococcus pneumoniae ATCC 6303 by NCCLS method).
Type: functional
Summary of the method: as §1
Work on `CC(=S)NC[C@H]1CN(c2ccc(N3CCN(Cc4ccc([N+](=O)[O-])o4)CC3)c(F)c2)C(=O)O1` yielded an MIC of 0.25 µg/mL (≈ 0.524 µM).
In the case of `CSC(=S)NC[C@H]1CN(c2ccc(N3CCN(Cc4ccc([N+](=O)[O-])o4)CC3)c(F)c2)C(=O)O1`, the MIC is reported as over 16 µg/mL.
`O=C(/C=C/c1ccccc1)NC[C@H]1CN(c2ccc(N3CCN(Cc4ccc([N+](=O)[O-])o4)CC3)c(F)c2)C(=O)O1` gave an MIC of over 16 µg/mL.
`CCOC(=O)NC[C@H]1CN(c2ccc(N3CCN(Cc4ccc([N+](=O)[O-])o4)CC3)c(F)c2)C(=O)O1` gave an MIC of over 16 µg/mL.
`COCC(=O)NC[C@H]1CN(c2ccc(N3CCN(Cc4ccc([N+](=O)[O-])o4)CC3)c(F)c2)C(=O)O1` gave an MIC of over 16 µg/mL.
`O=CNC[C@H]1CN(c2ccc(N3CCN(Cc4ccc([N+](=O)[O-])o4)CC3)c(F)c2)C(=O)O1` was tested, and the MIC was 1 µg/mL (≈ 2.24 µM).
`CC(Cl)C(=O)NC[C@H]1CN(c2ccc(N3CCN(Cc4ccc([N+](=O)[O-])o4)CC3)c(F)c2)C(=O)O1` (stereo partly specified) was tested, and the MIC was over 16 µg/mL.

The compounds below were run on Staphylococcus aureus (assay: Antibacterial activity against methicillin-resistant Staphylococcus aureus 33 by NCCLS method).
Type: functional
Summary of the method: (§2)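 In vitro MIC determined by the NCCLS method against a panel of gram-positive bacteria. Ranbezolid and linezolid were run alongside as reference standards.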
For `CC(=S)NC[C@H]1CN(c2ccc(N3CCN(Cc4ccc([N+](=O)[O-])o4)CC3)c(F)c2)C(=O)O1`, the MIC was 1 µg/mL (≈ 2.09 µM).
With `CSC(=S)NC[C@H]1CN(c2ccc(N3CCN(Cc4ccc([N+](=O)[O-])o4)CC3)c(F)c2)C(=O)O1` the MIC was over 16 µg/mL.
Work on `O=C(/C=C/c1ccccc1)NC[C@H]1CN(c2ccc(N3CCN(Cc4ccc([N+](=O)[O-])o4)CC3)c(F)c2)C(=O)O1` yielded an MIC of over 16 µg/mL.
`CCOC(=O)NC[C@H]1CN(c2ccc(N3CCN(Cc4ccc([N+](=O)[O-])o4)CC3)c(F)c2)C(=O)O1` was tested, and the MIC was over 16 µg/mL.
For `COCC(=O)NC[C@H]1CN(c2ccc(N3CCN(Cc4ccc([N+](=O)[O-])o4)CC3)c(F)c2)C(=O)O1`, the MIC was over 16 µg/mL.
`O=CNC[C@H]1CN(c2ccc(N3CCN(Cc4ccc([N+](=O)[O-])o4)CC3)c(F)c2)C(=O)O1` showed an MIC of 2 µg/mL (≈ 4.47 µM).
Work on `CC(Cl)C(=O)NC[C@H]1CN(c2ccc(N3CCN(Cc4ccc([N+](=O)[O-])o4)CC3)c(F)c2)C(=O)O1` (stereo partly specified) yielded an MIC of over 16 µg/mL.

Each compound was assayed on Streptococcus pyogenes (assay: Antibacterial activity against Streptococcus pyogenes ATCC 19615 by NCCLS method).
Type: functional
Summary of the method: as §1
`CC(=S)NC[C@H]1CN(c2ccc(N3CCN(Cc4ccc([N+](=O)[O-])o4)CC3)c(F)c2)C(=O)O1` gave an MIC of 0.5 µg/mL (≈ 1.05 µM).
Compound `CSC(=S)NC[C@H]1CN(c2ccc(N3CCN(Cc4ccc([N+](=O)[O-])o4)CC3)c(F)c2)C(=O)O1` has an MIC of over 16 µg/mL.
Work on `O=C(/C=C/c1ccccc1)NC[C@H]1CN(c2ccc(N3CCN(Cc4ccc([N+](=O)[O-])o4)CC3)c(F)c2)C(=O)O1` yielded an MIC of over 16 µg/mL.
For `CCOC(=O)NC[C@H]1CN(c2ccc(N3CCN(Cc4ccc([N+](=O)[O-])o4)CC3)c(F)c2)C(=O)O1`, the MIC was over 16 µg/mL.
`COCC(=O)NC[C@H]1CN(c2ccc(N3CCN(Cc4ccc([N+](=O)[O-])o4)CC3)c(F)c2)C(=O)O1` was tested, and the MIC was over 16 µg/mL.
In the case of `O=CNC[C@H]1CN(c2ccc(N3CCN(Cc4ccc([N+](=O)[O-])o4)CC3)c(F)c2)C(=O)O1`, the MIC is reported as 0.5 µg/mL (≈ 1.12 µM).
Work on `CC(Cl)C(=O)NC[C@H]1CN(c2ccc(N3CCN(Cc4ccc([N+](=O)[O-])o4)CC3)c(F)c2)C(=O)O1` (stereo partly specified) yielded an MIC of over 16 µg/mL.

Each compound was assayed on Enterococcus faecium (assay: Antibacterial activity against vancomycin-resistant Enterococcus faecium 6A by NCCLS method).
Type: functional
Summary of the method: as §2
Compound `CC(=S)NC[C@H]1CN(c2ccc(N3CCN(Cc4ccc([N+](=O)[O-])o4)CC3)c(F)c2)C(=O)O1` has an MIC of 1 µg/mL (≈ 2.09 µM).
`CSC(=S)NC[C@H]1CN(c2ccc(N3CCN(Cc4ccc([N+](=O)[O-])o4)CC3)c(F)c2)C(=O)O1` gave an MIC of over 16 µg/mL.
`O=C(/C=C/c1ccccc1)NC[C@H]1CN(c2ccc(N3CCN(Cc4ccc([N+](=O)[O-])o4)CC3)c(F)c2)C(=O)O1` showed an MIC of over 16 µg/mL.
Work on `CCOC(=O)NC[C@H]1CN(c2ccc(N3CCN(Cc4ccc([N+](=O)[O-])o4)CC3)c(F)c2)C(=O)O1` yielded an MIC of over 16 µg/mL.
With `COCC(=O)NC[C@H]1CN(c2ccc(N3CCN(Cc4ccc([N+](=O)[O-])o4)CC3)c(F)c2)C(=O)O1` the MIC was over 16 µg/mL.
For `O=CNC[C@H]1CN(c2ccc(N3CCN(Cc4ccc([N+](=O)[O-])o4)CC3)c(F)c2)C(=O)O1`, the MIC was 4 µg/mL (≈ 8.94 µM).
With `CC(Cl)C(=O)NC[C@H]1CN(c2ccc(N3CCN(Cc4ccc([N+](=O)[O-])o4)CC3)c(F)c2)C(=O)O1` (stereo partly specified) the MIC was over 16 µg/mL.

What follows are compounds tested on Staphylococcus aureus (assay: Antibacterial activity against Staphylococcus aureus 15187 by NCCLS method).
Type: functional
Summary of the method: as §1
Compound `CC(=S)NC[C@H]1CN(c2ccc(N3CCN(Cc4ccc([N+](=O)[O-])o4)CC3)c(F)c2)C(=O)O1` has an MIC of 1 µg/mL (≈ 2.09 µM).
In the case of `CSC(=S)NC[C@H]1CN(c2ccc(N3CCN(Cc4ccc([N+](=O)[O-])o4)CC3)c(F)c2)C(=O)O1`, the MIC is reported as over 16 µg/mL.
Compound `O=C(/C=C/c1ccccc1)NC[C@H]1CN(c2ccc(N3CCN(Cc4ccc([N+](=O)[O-])o4)CC3)c(F)c2)C(=O)O1` has an MIC of over 16 µg/mL.
`CCOC(=O)NC[C@H]1CN(c2ccc(N3CCN(Cc4ccc([N+](=O)[O-])o4)CC3)c(F)c2)C(=O)O1` showed an MIC of over 16 µg/mL.
`COCC(=O)NC[C@H]1CN(c2ccc(N3CCN(Cc4ccc([N+](=O)[O-])o4)CC3)c(F)c2)C(=O)O1` was tested, and the MIC was over 16 µg/mL.
`O=CNC[C@H]1CN(c2ccc(N3CCN(Cc4ccc([N+](=O)[O-])o4)CC3)c(F)c2)C(=O)O1` showed an MIC of 2 µg/mL (≈ 4.47 µM).
With `CC(Cl)C(=O)NC[C@H]1CN(c2ccc(N3CCN(Cc4ccc([N+](=O)[O-])o4)CC3)c(F)c2)C(=O)O1` (stereo partly specified) the MIC was over 16 µg/mL.

These compounds were tested on Staphylococcus aureus (assay: Antibacterial activity against methicillin-resistant Staphylococcus aureus 562 by NCCLS method).
Type: functional
Summary of the method: as §2
Work on `CC(=S)NC[C@H]1CN(c2ccc(N3CCN(Cc4ccc([N+](=O)[O-])o4)CC3)c(F)c2)C(=O)O1` yielded an MIC of 1 µg/mL (≈ 2.09 µM).
With `CSC(=S)NC[C@H]1CN(c2ccc(N3CCN(Cc4ccc([N+](=O)[O-])o4)CC3)c(F)c2)C(=O)O1` the MIC was over 16 µg/mL.
`O=C(/C=C/c1ccccc1)NC[C@H]1CN(c2ccc(N3CCN(Cc4ccc([N+](=O)[O-])o4)CC3)c(F)c2)C(=O)O1` gave an MIC of over 16 µg/mL.
In the case of `CCOC(=O)NC[C@H]1CN(c2ccc(N3CCN(Cc4ccc([N+](=O)[O-])o4)CC3)c(F)c2)C(=O)O1`, the MIC is reported as over 16 µg/mL.
Compound `COCC(=O)NC[C@H]1CN(c2ccc(N3CCN(Cc4ccc([N+](=O)[O-])o4)CC3)c(F)c2)C(=O)O1` has an MIC of over 16 µg/mL.
In the case of `O=CNC[C@H]1CN(c2ccc(N3CCN(Cc4ccc([N+](=O)[O-])o4)CC3)c(F)c2)C(=O)O1`, the MIC is reported as 2 µg/mL (≈ 4.47 µM).
For `CC(Cl)C(=O)NC[C@H]1CN(c2ccc(N3CCN(Cc4ccc([N+](=O)[O-])o4)CC3)c(F)c2)C(=O)O1` (stereo partly specified), the MIC was over 16 µg/mL.

What follows are compounds tested on Enterococcus faecalis (assay: Antibacterial activity against Enterococcus faecalis ATCC 29212 by NCCLS method).
Type: functional
Summary of the method: as §1
With `CC(=S)NC[C@H]1CN(c2ccc(N3CCN(Cc4ccc([N+](=O)[O-])o4)CC3)c(F)c2)C(=O)O1` the MIC was 1 µg/mL (≈ 2.09 µM).
`CSC(=S)NC[C@H]1CN(c2ccc(N3CCN(Cc4ccc([N+](=O)[O-])o4)CC3)c(F)c2)C(=O)O1` showed an MIC of over 16 µg/mL.
With `O=C(/C=C/c1ccccc1)NC[C@H]1CN(c2ccc(N3CCN(Cc4ccc([N+](=O)[O-])o4)CC3)c(F)c2)C(=O)O1` the MIC was over 16 µg/mL.
`CCOC(=O)NC[C@H]1CN(c2ccc(N3CCN(Cc4ccc([N+](=O)[O-])o4)CC3)c(F)c2)C(=O)O1` was tested, and the MIC was over 16 µg/mL.
For `COCC(=O)NC[C@H]1CN(c2ccc(N3CCN(Cc4ccc([N+](=O)[O-])o4)CC3)c(F)c2)C(=O)O1`, the MIC was over 16 µg/mL.
`O=CNC[C@H]1CN(c2ccc(N3CCN(Cc4ccc([N+](=O)[O-])o4)CC3)c(F)c2)C(=O)O1` showed an MIC of 2 µg/mL (≈ 4.47 µM).
`CC(Cl)C(=O)NC[C@H]1CN(c2ccc(N3CCN(Cc4ccc([N+](=O)[O-])o4)CC3)c(F)c2)C(=O)O1` (stereo partly specified) gave an MIC of over 16 µg/mL.
